# HSF1 inhib – HSF1 inhibition | NIH3T3-HGL HSE-luciferase, MG132-induced, luminescence 8 h; hits give low values | activity change, negative = inhibition, % at 7.5 µM (by protocol) | actives 0.77% (n = 300,000) | AID 2098;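 active = more than half of replicate wells show activity change below -50%, luminescence cut by over half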;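 note: luciferase reports HSF-1 transcriptional activity via heat shock element; 0% = median of DMSO wells and -100% = zero luminescence signal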
# core dimer inh – HCV core protein dimerization inhibition; TR-FRET GST/Flag-core106 dimerization, 1536-well; inhibition, % at 5 µM; actives 0.33% (n = 300,000); AID 1899;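 active = inhibition above the mean of all tested compounds plus 3 SD, set per screening campaign, cut at about 45% in these data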
#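 System: GST/Flag-tagged HCV core106 proteins. Incubation: compound-protein-antibody incubation 4 h at 22.5 °C. Technique: HTRF with 340 nm excitation, 617/671 nm emission. Medium: KF-containing HEPES buffer, pH 7.45, DTT, CHAPS, BSA. Read-out: inhibition (%) from 671 over 617 nm ratio. Also added: Eu(K)-anti-GST 90 ng/mL plus XL665-anti-Flag 1 µg/mL.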
# HSF-1 act – increases HSF-1 driven luciferase reporter signal. NIH3T3-HGL HSF-1 luciferase reporter, MG132, 8 h; 100% = twice DMSO control signal. activation, % at 9 µM. actives 1.7% (n = 300,000). AID 504408;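 active = mean replicate activation of at least 50% with a set share of replicates each reaching 50%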;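 note: 0% = median of the neutral control wells and 100% = twice that signal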
# PHOSPHO1 block – inhibitors of human PHOSPHO1 phosphatase; recombinant PHOSPHO1, absorbance phosphatase assay; inhibition, % at 13.3 µM; actives 1.1% (n = 290,000); AID 1565; in the data active = inhibition above about 60%
# Target sequence (Q8TCT1 whole entry, looked up): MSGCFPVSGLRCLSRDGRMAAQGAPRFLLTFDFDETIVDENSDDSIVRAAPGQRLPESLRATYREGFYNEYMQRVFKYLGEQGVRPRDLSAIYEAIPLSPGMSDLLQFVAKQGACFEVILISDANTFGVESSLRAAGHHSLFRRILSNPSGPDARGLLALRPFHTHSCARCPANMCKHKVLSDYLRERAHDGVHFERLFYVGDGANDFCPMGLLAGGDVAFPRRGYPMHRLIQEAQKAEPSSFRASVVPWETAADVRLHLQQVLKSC
# ALR inh – human ALR oxidase inhibition via reduced H2O2; AID 485317; purified ALR, DTT oxidation, H2O2 HRP-luminol luminescence; actives 3.8% (n = 290,000); P55789; inhibition, % (no concentration beside the values);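 active = mean replicate inhibition above about 79%, with every replicate also reaching it, limit read from the data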
# Target sequence (P55789 whole entry, looked up): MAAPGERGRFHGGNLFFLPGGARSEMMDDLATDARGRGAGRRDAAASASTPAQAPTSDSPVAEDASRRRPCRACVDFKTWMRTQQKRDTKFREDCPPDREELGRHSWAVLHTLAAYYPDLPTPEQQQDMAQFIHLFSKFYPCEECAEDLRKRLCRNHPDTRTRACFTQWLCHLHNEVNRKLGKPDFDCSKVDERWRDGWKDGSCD
# AI-2 QS mod – modulates the Vibrio harveyi AI-2 quorum sensing system; Vibrio harveyi JMH597 AI-2 luminescence/OD600 ratio, 9 h; hits give low values; strain lacks LuxN and CqsS sensors; 0 = neutral-control median; activity change, % at 7.5 µM; actives 0.4% (n = 300,000); in the data active = activity change below about -75%, passing the limit was not always enough;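 note: luminescence divided by OD600 gain over 9 h not by final OD600 alone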
# An asterisk follows results filed as active; nt = no result shown. This is a sample that favours compounds with a hit; in the whole collection about 6.8% have one here.
SMILES,HSF1 inhib,core dimer inh,HSF-1 act,PHOSPHO1 block,ALR inh,AI-2 QS mod
CC1CC(=O)N(c2ccc(NCCc3ccccc3)c([N+](=O)[O-])c2)C1=O (configuration not stated),20,-1,23,18,nt,15
COc1ccc(NC(=O)CSc2nccn2-c2cccc(OC)c2)cc1,nt,3,nt,72*,98*,25
CN1C(c2ccc(F)cc2)=CS/C1=C(/C#N)c1nnc(N2CCOCC2)n1-c1ccccc1,4,2,-4,-10,98*,8
Cc1cc(C(=O)CSc2nc3ccccc3n2C)c(C)n1C,17,1,26,27,nt,7
COC(C(=O)N/N=C(\C)CC(=O)Nc1ccc(N(C)C)cc1)c1ccccc1 (configuration not stated),-2,-8,-4,20,99*,16
COc1cccc(C2C(C(=O)Nc3nc4ccccc4s3)=C(C)NC3=C2C(=O)CC(C)(C)C3)c1OC (configuration not stated),19,10,24,23,-4,18
COc1ccc(NC2CCCN(C(=O)c3cc4ncccn4n3)C2)cc1 (configuration not stated),2,0,19,2,100*,19
Cn1c(=O)c2[nH]c(Nc3ccccc3)nc2n(C)c1=O,-9,-17,2,-27,89*,16
Cc1ccccc1C(=O)Nc1cccc(-c2ccc(N3CCOCC3)nn2)c1,20,-4,9,nt,nt,12
COc1ccc(/C=C/c2nnc(NC(=O)COc3ccc(C)cc3)s2)cc1,9,-3,12,4,-3,25
O=C(NCC(c1ccc(F)cc1)N1CCOCC1)c1ccco1 (configuration not stated),6,4,8,nt,0,-6
CCOc1ccc(NS(=O)(=O)c2ccc(C(=O)NCC(c3ccco3)N3CCCC3)cc2)cc1 (configuration not stated),nt,nt,nt,nt,3,nt
Cc1nn(CC(=O)Nc2cccc(Cl)c2)c(=O)c2cc(-c3ccccc3)nn12,4,9,2,65*,-14,9
COc1ccccc1CNC(=O)COC(=O)c1cc(C)nc2ccccc12,nt,nt,nt,nt,0,nt
NC(=O)CC(NC(=O)Cc1ccc(Br)cc1)c1ccc(N2CCc3ccccc3C2)c([N+](=O)[O-])c1 (configuration not stated),4,5,14,0,0,14
COc1ccc(NC(=O)/C(Cl)=C(/Cl)S(=O)Cc2ccccc2)cn1 (configuration not stated),-93*,11,-93,40,-7,-60
Cc1ccc(NNC(=O)c2ccno2)c(C)c1,19,0,68*,42,99*,21
CCNC(=S)Nc1ccc(N2CCCCC2)cc1,26,6,47,-1,99*,-3
COc1cc(/C=C2\C(=O)N(c3ccc(NC(C)=O)cc3)N=C2c2ccccc2)ccc1O,24,-11,8,-1,95*,22
Cc1cccc(-n2ncc3c(NCc4cccnc4)ncnc32)c1,25,4,31,18,-2,-2
COc1ccc(Cc2nnc(NC(=O)c3cccs3)s2)cc1OC,-3,5,-10,-13,2,7
Cc1cccc2c(SCC(=O)NCC3CCCO3)nc(-c3ccc(F)cc3)nc12 (configuration not stated),-7,0,-10,32,1,23
COC(=O)c1ccc(C2Nc3ccccc3NC3=C2C(=O)CC(C)(C)C3)cc1 (configuration not stated),12,-2,9,45,97*,18
Cc1nc(C)c(-c2ccc(SCc3ccc([N+](=O)[O-])cc3)nn2)s1,28,4,52*,44,-16,5
O=[N+]([O-])c1ccc(-c2ccn[nH]2)o1,13,3,7,4,-18,-129*
SMILES,HSF1 inhib,core dimer inh,HSF-1 act,PHOSPHO1 block,ALR inh,AI-2 QS mod
FC(F)(F)c1ccc(-n2cnc3ccccc32)nc1,5,2,19,19,-6,5
N#Cc1ccc(CO/N=C/c2ccccc2)cc1,17,1,36,16,-5,-60
C1=C(c2cc3ccccc3cn2)CCCC1,nt,nt,nt,nt,-2,nt
O=C(Oc1ccc(/C=N/O)cc1)c1ccccc1,2,1,-7,-13,89*,-6
Nc1ncc(Br)cc1S(=O)(=O)NCCC(=O)NCCc1ccc(Cl)cc1,-6,-10,-12,41,-9,17
COc1ccc(-n2cnc3cc(N)ccc32)cc1,17,-4,30,-4,99*,1
CC(=O)Nc1ccc(NC(=O)[C@@H](NC(=O)c2ccccc2F)C(C)C)cc1,-8,-5,6,24,nt,-5
CCc1ccc(/C=N/NC(=O)c2c[nH]c3ccccc23)s1,25,3,58*,-2,0,-56
CCC(=O)Nc1sc2c(c1C(N)=O)CCC2,-5,0,20,24,43,2
Cc1noc(C)c1S(=O)(=O)NCCCN1CCN(Cc2ccccc2)CC1,-1,9,-1,15,10,8
Cc1cccc(C)c1NC(=S)N/N=C1\CC2CC=CC12 (configuration not stated),-5,2,-10,-70,19,-15
Nc1nc2ccc(Oc3ccccc3)cc2s1,17,nt,33,34,nt,-81*
CC(=O)N1CCN(c2ccc(NCc3ccc(F)cc3)cc2)CC1,1,-8,2,13,99*,41
CC1(C)CC(=O)C(C=NCCc2ccc(O)cc2)=C(O)C1,4,-3,4,3,96*,24
CCOC(=O)c1sc(N2C(=O)C(O)=C(C(=O)c3ccco3)C2c2cccc([N+](=O)[O-])c2)nc1C (configuration not stated),0,17,-2,32,91*,22
COc1ccc(-c2cn3cc(C(F)(F)F)cc(Cl)c3n2)cc1,9,8,17,26,44,26
CC(=O)Nc1ccc(NC(=O)c2c(C)noc2C)cc1,-3,4,-1,30,1,12
O=C(CSCc1ccc(Cl)cc1)NCCSCc1ccco1,1,5,6,-19,32,-8
Cn1c(N)c(N2CCN(c3ccccc3)CC2)c(=O)[nH]c1=O,4,-3,2,-10,98*,18

# Compound activity deposited in PubChem BioAssay by several laboratories.
